# Experiments:
# [1] = test system: methionine auxotroph E. coli transformed with AtCgS; type: cell-based; conditions: for Bacterial growth with external methionine / Bacterial growth without external methionine: 50 µM compound, M9 minimal media; for Bacterial growth with external methionine: methionine 40 mg/L; for Bacterial growth without external methionine: no methionine
# Method in brief: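 Methionine-auxotroph E. coli LE392 carrying pQE-30–AtCgS grown in M9 minimal medium with IPTG, with or without 40 mg/L methionine. Test compound at 50 µM final, or a concentration series, from a 50 mM DMSO stock; DMSO-only controls (0.1%). OD600 read every 20 min for about 1000 min at 37 °C with orbital shaking. Curve slopes from a linear fit; slope ratio versus DMSO, in duplicate.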
# CgS = biological target: T1, CgS (Arabidopsis thaliana, UniProt P55217); assay: Micro Scale Thermophoresis; type: binding
# T1 sequence (P55217 69-563): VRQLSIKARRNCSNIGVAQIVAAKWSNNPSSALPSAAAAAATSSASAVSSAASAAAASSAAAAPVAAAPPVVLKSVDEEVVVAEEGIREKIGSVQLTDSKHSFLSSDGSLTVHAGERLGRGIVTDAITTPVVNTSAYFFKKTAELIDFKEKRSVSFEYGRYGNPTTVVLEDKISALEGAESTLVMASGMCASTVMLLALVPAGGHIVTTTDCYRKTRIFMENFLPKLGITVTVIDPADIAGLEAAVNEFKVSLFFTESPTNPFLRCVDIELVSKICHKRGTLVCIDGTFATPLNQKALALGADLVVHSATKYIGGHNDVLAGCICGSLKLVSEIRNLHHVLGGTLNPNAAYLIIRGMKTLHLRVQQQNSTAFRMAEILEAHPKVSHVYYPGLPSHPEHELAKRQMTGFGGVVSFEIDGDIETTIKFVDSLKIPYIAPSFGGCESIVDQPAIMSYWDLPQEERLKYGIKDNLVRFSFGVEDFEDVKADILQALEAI
# Method in brief: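 Purified recombinant AtCgS labelled with an amine-reactive fluorophore, 100 nM per capillary. Incubated with a dilution series of test compound and measured by microscale thermophoresis (Monolith NT.115). Baseline normalised to the mean of the three lowest concentrations. Signal fitted to a single-site binding model to give Kd.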
Compound,Bacterial growth with external methionine [1],Bacterial growth without external methionine [1],"Bacterial growth curves, dose–response without external methionine ([1]; variable concentrations, M9, no methionine)","Bacterial growth curves, dose–response with external methionine ([1]; variable concentrations, M9, with methionine)",Kd (CgS) [µM]
"Cc1cc(O)nc(-c2cccc(NC(=O)c3c(O)cccc3F)c2)n1 [CGSI‐1, 2‐fluoro‐6‐hydroxy‐N‐(3‐(4‐hydroxy‐6‐methylpyrimidin‐2‐yl)phenyl)benzamide]",not active in its presence,active in the absence of methionine,clear dose–response behaviour,no effect,29.4
"C#CCC(N)C(=O)O (stereo not shown) [PAG, propargyl‐glycine, reference compound]",the cells grew in the presence of PAG,significantly inhibits cell growth,,,
